High-throughput results as filed in PubChem BioAssay.
PREPL inhibitor: inhibits the human prolyl oligopeptidase-like enzyme | recombinant PREPL, fluorescence polarization activity-based probe | inhibition, % at 5.96 µM | hit rate 0.68% among 320,000 | AID 2751; in the data active = inhibition above about 43%
Apaf1 inhib: inhibitors of human Apaf-1 apoptosome; inhibition, % at 20 µM; hit rate 0.71% among 330,000; reconstituted apoptosome caspase-3 activity, DEVD-Rh110 fluorescence; AID 489030; active = inhibition of at least 40% at 20 µM
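Material: reconstituted apoptosome with Apaf-1, cytochrome c, caspase-9, procaspase-3, dATP; medium: pH 7.5 Hepes buffer with CHAPS, BSA, DTT; also added: cytochrome c and DEVD-Rh110 substrate; timing: 30 min plus 50 min, RT; signal: Rh110 fluorescence intensity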
UCH37 DUB inh: human UCH37 deubiquitinating enzyme inhibition | Q9Y5K5 | purified proteasome/UCH37, Ub-AMC cleavage fluorescence | inhibition, % (test concentration not listed) | hit rate 0.33% among 330,000;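 active = mean inhibition over replicate wells above about 20%, limit read from the data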
Target sequence (Q9Y5K5 whole entry, looked up): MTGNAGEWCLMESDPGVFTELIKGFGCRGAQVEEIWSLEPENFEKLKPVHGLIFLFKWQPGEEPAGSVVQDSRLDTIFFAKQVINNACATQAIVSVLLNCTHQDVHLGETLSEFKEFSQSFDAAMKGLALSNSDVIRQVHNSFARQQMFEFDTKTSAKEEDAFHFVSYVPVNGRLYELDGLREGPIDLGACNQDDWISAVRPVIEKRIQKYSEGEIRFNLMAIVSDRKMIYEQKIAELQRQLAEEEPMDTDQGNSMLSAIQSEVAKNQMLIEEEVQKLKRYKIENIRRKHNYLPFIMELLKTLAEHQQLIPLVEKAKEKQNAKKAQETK
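Test system – human UCH37 enzyme supplied as purified proteasome complex · Incubation – 30 min preincubation with enzyme, 25 min cleavage at room temperature · Detection – AMC fluorescence from Ub-AMC cleavage, excitation 355 nm, emission 460 nm · Benchmarks – no-proteasome wells (full inhibition) and compound-free wells (no inhibition)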
UBC13 inh: human UBC13 polyubiquitination inhibition; hit rate 0.47% among 330,000; UBC13 polyubiquitin chain formation, TR-FRET; AID 485273; inhibition, % at 20 µM; in the data active = inhibition above about 45%, passing the limit was not always enough
Target sequence (P61088 whole entry, looked up): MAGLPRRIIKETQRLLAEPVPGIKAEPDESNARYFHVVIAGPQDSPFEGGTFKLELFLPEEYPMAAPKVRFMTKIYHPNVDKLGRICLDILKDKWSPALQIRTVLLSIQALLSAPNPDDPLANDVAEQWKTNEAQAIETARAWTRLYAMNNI
Hits are given with their value; 0 = inactive; - = no result given. Compounds with a hit are over-represented: about 1.5% of the library has one in this group of screens.

SMILES | PREPL inhibitor | Apaf1 inhib | UCH37 DUB inh | UBC13 inh
Cc1cccc(CN2C(=O)/C(=C\c3ccc(C(=O)NCCCN4CCN(C)CC4)cc3)Oc3ccccc32)c1 | 0 | 53 | - | 68
CC(C)C(=O)Nc1cccc(-c2cn3ccsc3n2)c1 | 0 | 67.1 | 0 | 0
NC(N)=N/N=C/c1ccc(OCc2ccccc2Cl)cc1 | 0 | 43 | - | 74
CC1=C(C#N)C(=O)NC(=O)/C1=C\c1ccc(-c2cc(C)c(C)cc2[N+](=O)[O-])o1 | - | - | 20 | -
Cc1ccccc1C(=O)Nc1ccc(C(=O)NN=Cc2ccc(O)cc2)cc1 | - | - | 0 | -
Cc1cc(C)n(CC(O)Cn2ccc3ccccc32)n1 (stereo not drawn) | 0 | 0 | 0 | 0
O=C(NN=Cc1ccc([N+](=O)[O-])cc1)c1ccncc1 | - | - | 0 | -
CC1=C(/C=C/C(C)=C/C=C/C(C)=C/CO)C(C)(C)CCC1 | 0 | 0 | 78 | 0
Cc1ccc(O)c(CNc2cccc(C)n2)c1 | - | 0 | 0 | 0
CSc1nncc(C(C)=NNc2ccccc2C)n1 | - | - | 0 | -
NC(=NOC(=O)c1ccc([N+](=O)[O-])cc1)c1ccc(Br)cc1 | - | - | 0 | -
CC1Cc2ccccc2N1C(=O)CON=Cc1ccccc1OC(F)F (stereo not drawn) | - | - | 0 | -
Cc1cc(C=NNC(=O)COc2cccc3cccnc23)c(C)n1-c1ccc(O)cc1 | - | - | 0 | -
CC(NC(=O)Nc1ccccn1)N1C(=O)C2C3C=CC(C3)C2C1=O (stereo not drawn) | 0 | 0 | 23 | 0
O=C(Nc1ccc2nc(-c3ccco3)c(-c3ccco3)nc2c1)N1CCCCCC1 | 75 | 57 | 0 | 0
O=[N+]([O-])c1ccc(Nc2nc(N/N=C/c3cccc(F)c3)nc(N3CCCC3)n2)cc1 | 47 | 0 | - | 0
CC(C)(C)c1cc[n+](-c2[nH]c(=O)sc2C=N/N=C(\[O-])c2ccccc2)cc1 | - | - | 21 | -
CC(/C=C/C=C/c1ccccc1)=NNC(=O)c1cccnc1 | - | - | 24 | -
CC(=NNC(=O)c1ccccc1OCc1ccc(F)cc1)c1ccccn1 | - | - | 0 | -
O=C(c1ccccc1)N1CCN(C(=O)c2cc3ccccc3o2)CC1 | 0 | 0 | 27 | 0
COc1cccc(C=NNC(=O)c2cc3cc([N+](=O)[O-])ccc3s2)c1O | - | - | 24 | -
Cc1nnc(C)n1N=Cc1ccccc1 | - | - | 0 | -
Clc1cccc(C=NN2CCN(Cc3ccccc3)CC2)c1 | - | - | 0 | -
CCCC(=O)NC(c1cccs1)c1cc([N+](=O)[O-])c2cccnc2c1O (stereo not drawn) | 0 | - | 0 | -
O=C(O)c1cc(N2N=C(C(F)(F)F)/C(=C/C=C/c3ccco3)C2=O)ccc1Cl | - | - | 21.3 | -
SMILES | PREPL inhibitor | Apaf1 inhib | UCH37 DUB inh | UBC13 inh
Cc1ccccc1NC(=O)NC1(C(=O)NCCCN2CCOCC2)CCCCC1 | 0 | 0 | 34.9 | 0
COC1=CC2(O)CCCC2=CC1=O (stereo not drawn) | 0 | 0 | 30 | 0
O=C(c1ccccc1)C1C(=O)c2ccccc2C1=O | 0 | 0 | 31 | 0
OC(CN1CCNCC1)Cn1ccc2ccccc21 (stereo not drawn) | 60 | 0 | - | 0
CCOc1ccc(C=NNC(=S)NC2CC3CC2C2C=CCC32)cc1 (stereo not drawn) | - | - | 0 | -
COc1ccc(N2CCN(c3oc(-c4ccccc4OC)nc3C#N)CC2)cc1 | 52 | 0 | 0 | 0
C=CCN(CC(=NO)c1sc(C(=O)OCC)nc1C)c1cccc(Br)c1 | - | - | 0 | -
Cc1c(C#N)c(O)n(CCO)c(=O)c1N=Nc1ccc(S(N)(=O)=O)cc1 | 0 | 0 | 21 | 0
CCOC(=O)c1cc(CC)sc1N=CC1=C(O)CC(C)(C)CC1=O | - | - | 0 | -
COc1ccccc1NN=C1COC(C)(C)CC1=O | - | - | 0 | -
CSc1n[nH]c(N=Cc2oc(O)c3ccccc23)n1 | - | - | 0 | -
O=C(CSCCc1ccccn1)Nc1cccnc1 | 0 | 0 | 23 | 0
O=C(NN=Cc1ccc(Cl)cc1)C1CC12CCC2 (stereo not drawn) | - | - | 0 | -
CC(C)N1CCc2c(sc(N)c2C#N)C1 | 50 | 0 | 0 | 0
CC(/C=C/c1ccccc1)=NNC(=O)CNC(=O)c1ccccc1Cl | - | - | 0 | -
Cc1cccc(C)c1OCC(=O)NNC(=S)NC(=O)C1CC1 | 0 | 0 | 0 | 84.9
COc1cc(OC)c2c(-c3ccccc3)cc(=O)oc2c1C(CCN1CCN(c2ccccc2)CC1)c1ccc(N(C)C)cc1 (stereo not drawn) | 0 | 0 | 0 | 0
Cc1ccc(Nc2nc(N)c3ccccc3n2)cc1Cl | 0 | 0 | 0 | 0
COc1ccc(C(=O)NN=C2CCc3ccccc32)cc1OC | - | - | 0 | -
C/C(=C\C(=O)c1cccnc1)Nc1ccc(O)cc1 | 81 | 0 | 0 | 0
CC(=NNC(=O)COc1ccc([N+](=O)[O-])cc1)C(C)(C)C | - | - | 0 | -
